Inhibition data for 12 compounds are collected here from ChEMBL document CHEMBL3272254, “Inhibition of squalene synthetase by farnesyl pyrophosphate analogues” (J Med Chem, 1977).

In assay [1] the target is T1, Squalene synthase ERG9 (Saccharomyces cerevisiae (strain ATCC 204508 / S288c) (Baker's yeast)) (UniProt P29704).
T1 sequence (whole entry): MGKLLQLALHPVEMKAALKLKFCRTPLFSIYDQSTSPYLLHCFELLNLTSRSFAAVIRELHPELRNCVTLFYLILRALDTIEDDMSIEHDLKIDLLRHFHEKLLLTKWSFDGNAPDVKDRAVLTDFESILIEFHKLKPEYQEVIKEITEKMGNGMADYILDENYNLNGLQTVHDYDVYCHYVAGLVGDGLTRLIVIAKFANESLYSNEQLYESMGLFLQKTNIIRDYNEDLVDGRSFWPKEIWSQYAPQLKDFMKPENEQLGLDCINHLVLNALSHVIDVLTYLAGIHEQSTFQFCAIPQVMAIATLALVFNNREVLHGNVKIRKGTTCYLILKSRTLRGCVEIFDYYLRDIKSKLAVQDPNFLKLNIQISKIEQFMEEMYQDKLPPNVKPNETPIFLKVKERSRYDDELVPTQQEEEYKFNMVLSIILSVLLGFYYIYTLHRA
Kind of assay: Competitive inhibition of Baker's yeast squalene synthetase using [1-3H]farnesyl pyrophosphate as substrate by Lineweaver-Burk graphic analysis. The method, boiled down: (§1)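 Enzyme: yeast […] from sonicated baker's yeast, high-speed supernatant precipitated at 30–55% ammonium sulfate, dialyzed in 100 mM K phosphate pH 7.0 with 20 mM 2-mercaptoethanol. Assay in 1 ml at 37 °C, started with enzyme (1.34 mg/ml protein): [1-3H]FPP 1–10 µM, 10 mM MgCl2, 1.6 mM NADPH, 50 mM K phosphate pH 7.5. Squalene recovered by minicolumn and scintillation counted. Each point done in at least two independent experiments.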

Assay [2] deals with T1, Squalene synthase ERG9 (Saccharomyces cerevisiae (strain ATCC 204508 / S288c) (Baker's yeast)). Kind of assay: Inhibition of Baker's yeast squalene synthetase assessed as incorporation of [1-3H]farnesyl pyrophosphate into squalene up to 20 uM after 2 mins by liquid scintillation spectrometer analysis. The method, boiled down: as §1
Assay [3] shares this target. As to the kind of experiment: Inhibition of Baker's yeast squalene synthetase using [1-3H]farnesyl pyrophosphate as substrate at 4 uM preincubated for up to 5 hrs before substrate addition by liquid scintillation spectrometer analysis.
Assay [4] shares this target. Kind of assay: Mixed type inhibition of Baker's yeast squalene synthetase using [1-3H]farnesyl pyrophosphate as substrate by Lineweaver-Burk graphic analysis. The essentials: as §1
Assay [5] has the same target. Kind of assay: Inhibition of Baker's yeast squalene synthetase assessed as incorporation of [1-3H]farnesyl pyrophosphate into squalene at 2 to 6 uM after 2 mins by liquid scintillation spectrometer analysis. The method, boiled down:
as §1

Activity calls are given as the source filed them. No cut-off for these calls is given here.

`CC(C)CCCC(C)CCCC(C)CCOP(=O)(O)OP(=O)(O)O` (stereo not given): the inhibition result in assay [1] is “Active”. Also, in assay [2], the inhibition result is “inactive”.

For `C/C(=C\COP(=O)(O)OP(=O)(O)O)CCCC(C)CCCC(C)CCCC(C)C` (mixture of isomers), the inhibition entry in assay [1] was “Active”. In assay [2], the inhibition entry was “inactive”.

Consider `CC(C)=CCC/C(C)=C/CC/C(I)=C\COP(=O)(O)OP(=O)(O)O`, for which the inhibition result in assay [1] and in assay [3] was “Active” throughout. Further, in assay [2], the inhibition entry was “inactive”.

In the case of `CC(C)=CCC/C(C)=C/CC/C=C/COP(=O)(O)OP(=O)(O)O`, the inhibition entry in assay [3] and in assay [4] was “Active” in each case. In addition, the inhibition result in assay [2] was “inactive”.

Take `CC/C(=C\COP(=O)(O)OP(=O)(O)O)CC/C=C(\C)CCC=C(C)C`: the inhibition entry in assay [1] and in assay [5] was “Active” in each case. Besides, the inhibition result in assay [2] is “inactive”.

Consider `CC(C)=CCC/C(C)=C/CC/C(C)=C(\C)COP(=O)(O)OP(=O)(O)O`, for which the inhibition result in assay [5] was “Active”. For the same compound, the inhibition entry in assay [2] was “inactive”.

In the case of `CC(C)=CCC/C(C)=C/CCC#CCOP(=O)(O)OP(=O)(O)O`, the inhibition result in assay [3] and in assay [4] was “Active” throughout. Besides, the inhibition entry in assay [2] is “inactive”.

With `CSC(C/C=C(\C)CCC=C(C)C)/C(C)=C/COP(=O)(O)OP(=O)(O)O` (stereo not given), the inhibition entry in assay [1] and in assay [3] was “Active” throughout. In addition, in assay [2], the inhibition result was “inactive”.

With `CC(C)=CCC/C(C)=C/CC/C(C)=C/COP(=O)(O)OP(=O)(O)O`, the inhibition result in assay [5] was “Active”.

`C/C(=C\COP(=O)(O)OP(=O)(O)O)CCCC(C)CCCC(C)C` (stereo not given): the inhibition entry in assay [1] was “Active”. Further, the inhibition result in assay [2] is “inactive”.

Regarding `CC(C)=CCC/C(C)=C/CC/C=C(/I)COP(=O)(O)OP(=O)(O)O`, the inhibition result in assay [1] and in assay [3] was “Active” in each case. Also, the inhibition result in assay [2] is “inactive”.

As for `CC(C)=CCC/C(C)=C/COP(=O)(O)OP(=O)(O)O`, the inhibition entry in assay [1] and in assay [5] was “Active” throughout. The inhibition result in assay [2] was “inactive”.
